Measurements collected from several papers.
Compare with care: the assays were run in different laboratories.
Cell line: MDA-MB-231
Observed: cell growth or viability

C=CC(=O)c1cccnc1Nc1cc(C(F)(F)F)ccc1OC  GI50 (SRB; 48 h): 10500 nM
C[C@@H]1CC[C@@H]([C@](C)(O)CNCc2cccc(F)c2)[C@H](OCc2ccccc2)C1  inhibition (MTT; 30 µM; 72 h): 96.1%
O=C(/C=C/c1cccc(F)c1)Nc1cc(-c2ccnc(N3CCC(O)CC3)c2)ccn1  inhibition (MTT; 5 µM): 75.8%
COc1ccc(CNC[C@](O)(COCc2ccc(OC)cc2)[C@@H]2CC[C@@H](C)C[C@H]2OCc2ccc(OC)cc2)cc1  inhibition (MTT; 30 µM; 72 h): 98.8%
O=C(C=Cc1ccccc1)Nc1cc(-c2ccnc(N3CCC(O)CC3)c2)ccn1  inhibition (MTT; 5 µM): 80.3%
Nc1ccccc1NC(=O)c1ccc(CNC(=O)OCc2cccnc2)cc1  IC50 (MTT; 48 h): 2930 nM
Cn1cc(-n2cnc3c(NCc4nc5cc(Cl)c(Cl)cc5[nH]4)nc(N4CCOCC4)nc32)cn1  EC50 (5 days): 32.4 nM
CCOc1ccc2c(C)c(CC)c(=O)oc2c1C  viability (MTT; 1000 µg/mL): 2.44%
C=CC(=O)c1cccnc1Nc1cccc(C(F)(F)F)c1  GI50 (SRB; 48 h): 14600 nM
Cc1cccc(/C=C/C(=O)Nc2cccc(-c3ccnc(N4CCC(O)CC4)c3)c2)c1  inhibition (MTT; 5 µM): 63.5%
C=CC(=O)NC1CCN(c2ncc3ncnc(Nc4ccc(Oc5ccc6c(c5)ncn6C)c(C)c4)c3n2)CC1  EC50: 328 nM
CCNC(=S)NNC(=O)COc1ccc2c(C)c(CC)c(=O)oc2c1C  viability (MTT; 1000 µg/mL): 4.73%
O=C(C=Cc1ccccc1)Nc1cccc(-c2ccnc(N3CCC(CO)CC3)c2)c1  inhibition (MTT; 5 µM): 67.4%
CCc1c(C)c2ccc(OCC(=O)NN=Cc3ccc([N+](=O)[O-])cc3)cc2oc1=O  viability (MTT; 250 µg/mL): 17.3%
Cc1cccc(/C=C/C(=O)Nc2cccc(-c3ccnc(N4CCOCC4)c3)c2)c1  inhibition (MTT; 5 µM): 32.2%
CCNCCCn1c2c(c3cc(OC)c(OC)cc3c1=O)C(=O)c1cc3c(nc1-2)OCO3  IC50 (MTS; 72 h): 476 nM
C[C@@H]1CC[C@@H]([C@](C)(O)Cn2cnc3ccccc32)[C@H](OCc2ccccc2)C1  inhibition (MTT; 30 µM; 72 h): 83.2%
Cc1c(Cc2ccccc2)c(=O)oc2c(C)c(OCC(=O)NN=Cc3ccco3)ccc12  viability (MTT; 31.25 µg/mL): 15.3%
COc1cc([C@@H]2c3cc4c(cc3[C@@H](O[C@@H]3O[C@@H]5CO[C@@H](C)O[C@H]5[C@H](O)[C@H]3O)[C@H]3COC(=O)[C@H]23)OCO4)cc(OC)c1O  IC50 (MTT; 48 h): 43200 nM
COc1cc2c3c(n(CCCn4ccnc4)c(=O)c2cc1OC)-c1nc2c(cc1C3=O)OCO2  IC50 (MTS; 72 h): 1510 nM
CC(=NNC(=O)COc1ccc2c(C)c(Cc3ccccc3)c(=O)oc2c1C)c1ccc(Br)cc1  viability (MTT; 31.25 µg/mL): 48.2%
O=C(C=Cc1ccc(F)cc1)Nc1cc(-c2ccnc(N3CCC(O)CC3)c2)ccn1  inhibition (MTT; 5 µM): 72.3%
C#Cc1nc(C2=C(C)C(O)CC2)cs1 (stereo not drawn)  CC50: 3200 nM
COc1ccc(CNC[C@@](C)(O)[C@@H]2CC[C@@H](C)C[C@H]2OCc2ccccc2)cc1  inhibition (MTT; 10 µM; 72 h): 45.7%
Cc1cccc(/C=C/C(=O)Nc2cccc(-c3ccnc(N4CCC(CO)CC4)c3)c2)c1  inhibition (MTT; 5 µM): 76.4%
C[C@@H]1CC[C@@H]([C@@](O)(CNCc2ccccc2)COCc2ccccc2)[C@H](OCc2ccccc2)C1  inhibition (MTT; 30 µM; 72 h): 97%
Cc1c(Cc2ccccc2)c(=O)oc2c(C)c(OCC(=O)NN=Cc3ccc(Cl)cc3)ccc12  viability (MTT; 62.5 µg/mL): 47.1%
C=C(COCc1ccccc1)[C@@H]1CC[C@@H](C)C[C@H]1OCc1ccccc1  inhibition (MTT; 30 µM; 72 h): 28.1%
Nc1ccccc1NC(=O)c1ccc(CNc2ccc(NC3=C(Cl)C(=O)c4cccnc4C3=O)cc2)cc1  IC50 (MTT; 48 h): 1070 nM
C[C@@H]1CC[C@@H]([C@@](O)(CNCc2cccc3ccccc23)COCc2ccccc2)[C@H](OCc2ccccc2)C1  inhibition (MTT; 30 µM; 72 h): 91.2%
O=C(C=Cc1ccccc1)Nc1cccc(-c2ccnc(N3CCOCC3)c2)c1  inhibition (MTT; 5 µM): 49%
C[C@@H]1CC[C@@H]([C@@](O)(CNCc2ccccc2)COCc2ccc(F)cc2)[C@H](OCc2ccc(F)cc2)C1  inhibition (MTT; 10 µM; 72 h): 97.9%
CCc1c(C)c2ccc(OCC(=O)NNC(=S)Nc3ccccc3)c(C)c2oc1=O  viability (MTT; 500 µg/mL): 4.23%
